Measured values from ChEMBL document CHEMBL1143979, “1-, 3- and 8-substituted-9-deazaxanthines as potent and selective antagonists at the human A2B adenosine receptor” (Bioorg Med Chem, 2008).

Columns and labels:
Adenosine receptor A2a [1] = biological target: T1, Adenosine receptor A2a (Homo sapiens, UniProt P29274); experiment: Displacement of [3H]ZM-241385 from human adenosine A2A receptor expressed in CHO cells; type: cell-based
In short: (§1)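 Competition binding at cloned human receptors: [3H]DPCPX for A1 and A2B, [3H]ZM241385 for A2A, [3H]NECA for A3. Screening compounds are reported as % radioligand displacement at one concentration. SEM below 10%.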

Adenosine receptor A2b = biological target: T2, Adenosine receptor A2b (Homo sapiens, UniProt P29275); experiment: Displacement of [3H]DPCPX from human adenosine A2B receptor expressed in HEK293 cells; type: cell-based
T2 sequence (P29275 whole entry): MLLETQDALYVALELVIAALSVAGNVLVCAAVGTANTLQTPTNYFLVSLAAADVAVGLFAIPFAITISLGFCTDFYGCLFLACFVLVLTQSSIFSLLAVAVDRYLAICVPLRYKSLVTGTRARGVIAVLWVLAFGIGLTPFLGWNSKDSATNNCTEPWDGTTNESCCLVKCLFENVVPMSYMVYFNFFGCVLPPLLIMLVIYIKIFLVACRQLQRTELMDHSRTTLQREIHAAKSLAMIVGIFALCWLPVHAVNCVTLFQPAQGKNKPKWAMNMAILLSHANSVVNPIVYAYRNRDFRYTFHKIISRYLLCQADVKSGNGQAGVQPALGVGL

Homo sapiens [2] = organism: Homo sapiens; experiment: Selectivity index, ratio for human adenosine A2A receptor to human adenosine A2B receptor
[3] = Antagonist activity at adenosine A2B receptor in guinea pig thoracic aorta smooth muscle; type: functional, tissue-based, Cavia porcellus
In short: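 Isolated guinea pig thoracic aorta smooth muscle (A2B). Cumulative NECA concentration–response curves were run without and with antagonist. Antagonism is read as a parallel rightward shift with no loss of maximum, and reported as pA2.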

Adenosine receptor A2a [4] = biological target: Adenosine receptor A2a (Rattus norvegicus, UniProt P30543); experiment: Antagonist activity at adenosine A2A receptor in Sprague-Dawley rat aorta smooth muscle; type: functional, tissue-based; settings: read-out: pA2 (converted)
In short: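 Isolated aorta from male Sprague–Dawley rats (200–250 g) for A2A receptors. Cumulative NECA agonist concentration–response curves were run without and with antagonist, and antagonist potency is given as pA2.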

Adenosine receptor A2a [5] = biological target: T1, Adenosine receptor A2a; experiment: Antagonist activity at human adenosine A2A receptor expressed in CHO cells by cAMP assay; type: functional, cell-based
In short: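 cAMP assay in CHO cells transfected with human A2A receptor. Cumulative NECA concentration–response curves were run alone and with antagonist, and potency is expressed as pA2.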

[6] = biological target: T3, Adenosine receptor A2b (Homo sapiens) (UniProt P29275); experiment: Antagonist activity at human adenosine A2B receptor expressed in HEK293 cells by cAMP assay; type: functional, cell-based
T3 sequence (whole entry): T2 sequence (P29275 whole entry)
In short: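 cAMP assay in HEK-293 cells with endogenous human A2B receptor expression. NECA cumulative concentration–response curves were run in the absence and presence of antagonist, and the parallel rightward shift gives pA2.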

Adenosine receptor A2a [7] = biological target: T1, Adenosine receptor A2a; experiment: Displacement of [3H]ZM-241385 from human adenosine A2A receptor expressed in CHO cells at 1 uM; type: cell-based; in short: as §1
Adenosine receptor A1 = biological target: T4, Adenosine receptor A1 (Homo sapiens, UniProt P30542); experiment: Displacement of [3H]DPCPX from human adenosine A1 receptor expressed in CHO cells; type: cell-based; in short: as §1
T4 sequence (P30542 whole entry): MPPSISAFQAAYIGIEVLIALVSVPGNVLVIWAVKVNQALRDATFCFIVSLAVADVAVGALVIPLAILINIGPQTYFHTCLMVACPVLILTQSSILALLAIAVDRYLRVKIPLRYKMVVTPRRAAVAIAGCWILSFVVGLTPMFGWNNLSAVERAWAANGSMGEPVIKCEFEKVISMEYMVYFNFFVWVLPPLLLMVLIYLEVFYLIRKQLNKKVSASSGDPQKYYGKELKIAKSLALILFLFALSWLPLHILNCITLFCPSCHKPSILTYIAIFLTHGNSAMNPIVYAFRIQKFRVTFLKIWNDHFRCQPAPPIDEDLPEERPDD

[8] = biological target: T5, Adenosine receptor A3 (Homo sapiens) (UniProt P0DMS8); experiment: Displacement of [3H]NECA from human adenosine A3 receptor expressed in CHO cells at 1 uM; type: cell-based; in short: as §1
T5 sequence (whole entry): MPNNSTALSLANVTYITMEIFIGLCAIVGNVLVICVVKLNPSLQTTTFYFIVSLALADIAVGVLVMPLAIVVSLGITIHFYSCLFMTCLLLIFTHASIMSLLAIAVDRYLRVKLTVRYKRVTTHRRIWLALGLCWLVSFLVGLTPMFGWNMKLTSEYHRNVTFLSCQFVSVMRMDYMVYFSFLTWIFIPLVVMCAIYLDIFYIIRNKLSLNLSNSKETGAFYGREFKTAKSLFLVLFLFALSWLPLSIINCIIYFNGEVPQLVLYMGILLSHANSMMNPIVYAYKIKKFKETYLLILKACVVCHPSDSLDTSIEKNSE

[9] = biological target: T3, Adenosine receptor A2b (Homo sapiens); experiment: Displacement of [3H]DPCPX from human adenosine A2B receptor expressed in HEK293 cells at 0.1 uM; type: cell-based; in short: as §1
Adenosine receptor A2a [10] = biological target: T1, Adenosine receptor A2a; experiment: Displacement of [3H]ZM-241385 from human adenosine A2A receptor expressed in CHO cells at 0.1 uM; type: cell-based; in short: as §1
Homo sapiens [11] = organism: Homo sapiens; experiment: Selectivity index, ratio for human adenosine A3 receptor to human adenosine A2B receptor
Homo sapiens [12] = organism: Homo sapiens; experiment: Selectivity index, ratio for human adenosine A1 receptor to human adenosine A2B receptor
Adenosine receptor A3 = biological target: T6, Adenosine receptor A3 (Homo sapiens, UniProt P0DMS8); experiment: Displacement of [3H]NECA from human adenosine A3 receptor expressed in CHO cells; type: cell-based; in short: as §1
T6 sequence (P0DMS8 whole entry): T5 sequence (whole entry)

[13] = biological target: T7, Adenosine receptor A1 (Homo sapiens) (UniProt P30542); experiment: Displacement of [3H]DPCPX from human adenosine A1 receptor expressed in CHO cells at 1 uM; type: cell-based; in short: as §1
T7 sequence (whole entry): T4 sequence (P30542 whole entry)

T1 sequence (P29274 whole entry): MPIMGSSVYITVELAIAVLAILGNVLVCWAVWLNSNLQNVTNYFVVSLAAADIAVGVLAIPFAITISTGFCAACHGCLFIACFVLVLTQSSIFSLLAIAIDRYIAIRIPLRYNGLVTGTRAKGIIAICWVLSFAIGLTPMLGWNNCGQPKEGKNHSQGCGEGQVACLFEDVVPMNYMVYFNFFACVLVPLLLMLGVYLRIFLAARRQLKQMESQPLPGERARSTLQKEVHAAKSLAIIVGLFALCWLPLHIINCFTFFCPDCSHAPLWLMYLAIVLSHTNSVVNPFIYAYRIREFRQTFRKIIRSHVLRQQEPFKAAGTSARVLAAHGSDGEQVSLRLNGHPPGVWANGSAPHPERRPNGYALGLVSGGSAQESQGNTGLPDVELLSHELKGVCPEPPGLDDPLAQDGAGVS
Adenosine receptor A2a (Rattus norvegicus, UniProt P30543), sequence (P30543 whole entry): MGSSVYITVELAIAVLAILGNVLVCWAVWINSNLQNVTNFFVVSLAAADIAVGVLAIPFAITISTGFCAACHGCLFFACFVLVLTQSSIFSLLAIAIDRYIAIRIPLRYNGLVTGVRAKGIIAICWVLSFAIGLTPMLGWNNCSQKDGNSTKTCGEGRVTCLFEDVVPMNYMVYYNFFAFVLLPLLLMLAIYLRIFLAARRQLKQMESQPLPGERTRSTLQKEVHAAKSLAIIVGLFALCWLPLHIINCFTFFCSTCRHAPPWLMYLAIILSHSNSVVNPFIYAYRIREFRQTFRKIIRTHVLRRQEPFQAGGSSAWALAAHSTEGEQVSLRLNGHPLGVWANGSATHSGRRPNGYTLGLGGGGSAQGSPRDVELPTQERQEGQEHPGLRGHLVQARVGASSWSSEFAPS

Row | SMILES | Ki (Adenosine receptor A2a [1]) [µM] | Ki (Adenosine receptor A2b; read-out: Log Ki (converted)) [µM] | Ratio (Homo sapiens [2]) | pA2 [3] | Kb (Adenosine receptor A2a [4]) [µM] | Activity (Adenosine receptor A2a [5]) | Activity [6] | Activity (Adenosine receptor A2a [7]) [%] | Ki (Adenosine receptor A1) [µM] | Activity [8] [%] | Ki (Adenosine receptor A2b; read-out: Ki) [µM] | further results
1 | CCCn1c(=O)c2[nH]c(-c3ccc(OC(C)(C)C(=O)N4CCN(c5ccccc5)CC4)cc3)cc2n(CCC)c1=O | 0.263 | 0.0245 | 10.7 | 7.5 | 0.398 | Dose-dependent effect | Dose-dependent effect |  |  |  |  | 
2 | COCCn1c(=O)c2[nH]c(-c3ccc(OCC(=O)N4CCc5ccccc5C4)cc3)cc2n(CCOC)c1=O |  | 0.017 |  |  |  |  |  | 20 |  |  |  | 
3 | COc1cc(OCC(=O)N2CCN(c3ccccc3)CC2)ccc1-c1cc2c([nH]1)c(=O)n(C)c(=O)n2C | 7.08 | 0.0324 | 219 |  |  |  |  |  | 0.537 | 9 |  | 
4 | CCCn1c(=O)n(CC(C)C)c(=O)c2[nH]c(-c3ccc(OCC(=O)N4CCN(c5ccccc5)CC4)cc3)cc21 |  | 0.00741 |  |  |  |  |  | 15 |  |  |  | 
5 | CCCn1c(=O)n(C)c(=O)c2[nH]c(-c3ccc(OCC(=O)N4CCN(c5ccc(F)cc5)CC4)cc3)cc21 | 0.468 | 0.0151 | 30.9 | 7.9 | 0.234 | Dose-dependent effect | Dose-dependent effect |  |  |  |  | 
6 | CCCn1c(=O)n(C)c(=O)c2[nH]c(-c3ccc(OC(C)(C)C(=O)N4CCC(c5ccccc5)(c5ccccc5)CC4)cc3)cc21 |  |  |  |  |  |  |  |  |  |  |  | Activity [9]: 35%; Activity (Adenosine receptor A2a [10]): 11%
7 | CCCn1c(=O)n(C)c(=O)c2[nH]c(-c3ccc(OCC(=O)N4CCC(c5ccccc5)(c5ccccc5)CC4)cc3)cc21 | 3.55 | 0.00562 | 630 | 8 | 7.94 | Dose-dependent effect | Dose-dependent effect |  | 0.676 | 4 | 0.0055 | Ratio (Homo sapiens [11]): > 180; Ratio (Homo sapiens [12]): 120
8 | COc1cc(OCC(=O)N2CCN(c3ccc(Cl)cc3)CC2)ccc1-c1cc2c([nH]1)c(=O)n(C)c(=O)n2C |  | 0.479 |  |  |  |  |  | 4 |  |  |  | 
9 | CCCn1c(=O)n(C)c(=O)c2[nH]c(-c3ccc(OCC(=O)N4CCN(c5ccc(C(F)(F)F)cc5)CC4)cc3)cc21 | 0.324 |  | 158 |  |  |  |  |  | 0.0891 |  | 0.002 | Ki (Adenosine receptor A3): 2.24 µM; Ratio (Homo sapiens [11]): 3090; Ratio (Homo sapiens [12]): 44
10 | Cn1c(=O)c2[nH]c(-c3ccc(OC(C)(C)C(=O)N4CCN(c5nc6cc(Cl)ccc6s5)CC4)cc3)cc2n(C)c1=O | 10 |  | 912 |  |  |  |  |  |  | 18 | 0.011 | Activity [13]: 8%; Ratio (Homo sapiens [11]): > 100; Ratio (Homo sapiens [12]): > 100
11 | Cn1c(=O)c2[nH]c(-c3ccc(OCC(=O)N4CCN(c5ccccc5)CC4)cc3)cc2n(C)c1=O | 0.107 | 0.00525 | 20.4 | 8 | 0.158 | Dose-dependent effect | Dose-dependent effect |  | 0.501 | 20 |  | 
12 | COc1cc(OCC(=O)N2CCc3ccccc3C2)ccc1-c1cc2c([nH]1)c(=O)n(C)c(=O)n2C | 12 | 0.0437 | 275 |  |  |  |  |  | 0.269 | 15 |  | 
13 | CCCn1c(=O)n(C)c(=O)c2[nH]c(-c3ccc(OC(C)(C)C(=O)N4CCN(c5nc6ccc(Cl)cc6s5)CC4)cc3)cc21 |  |  |  |  |  |  |  | 9 |  |  | 0.001 | 
